DAX1 inh-1: inhibits human nuclear receptor DAX1; 340,000 tested, 0.99% active; inhibition, % at 6.75 µM; HEK293 Gal4-DAX1 luciferase reporter, luminescence;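 active = inhibition above the mean over all tested compounds plus 3 SD, cut at about 4.2% in these data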;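 note: 0% = DAX1-transfected cells with DMSO and 100% = empty-vector control cells with DMSO; inhibition shows as a rise in luminescence from relieved DAX1 repression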
NR2E3 ag-1: agonists of human nuclear receptor NR2E3. GST-NR2E3/biotin-RetCOR TR-FRET, 1536-well. inhibition of corepressor binding, % at 4.78 µM. 320,000 tested, 0.12% active;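 active = percent inhibition above the cutoff of mean plus 3 SD of all tested compounds, set per screening campaign, cut at about 20% in these data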;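 note: 0% = DMSO wells and 100% = biotin wells as full block of FRET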
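Format: 1536-well format; test system: GST-NR2E3 and biotin-RetCOR proteins; read-out basis: percent inhibition of TR-FRET ratio; timing: 5 h incubation at 4 °C; detection: time-resolved FRET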
DAX1 inh-2: blocks DAX1 repression of SF-1 activated StAR promoter; inhibition, % at 6.8 µM; 370,000 tested, 1.1% active; HEK293T StAR-luciferase reporter, SF-1/DAX-1 repression relief;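 active = inhibition above the mean over all tested compounds plus 3 SD, cut at about 3.6% in these data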;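 note: 0% = DAX-1 cells with DMSO and 100% = cells lacking DAX-1 with DMSO; higher inhibition means more luminescence from relief of DAX-1 repression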
NR2E3 ag-2: activates human NR2E3 receptor; inhibition of corepressor binding, % at 3.98 µM; 360,000 tested, 0.35% active; AID 602229; Q9Y5X4; CHO-S Gal4-NCOR/VP16-NR2E3 two-hybrid, luciferase;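 active = inhibition above the mean of all tested compounds plus 3 SD, cut at about 70% in these data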;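 note: 0% = DMSO with NR2E3 transfected cells and 100% = cells lacking NR2E3 construct; higher means lower luciferase signal from less NR2E3 corepressor binding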
GASC-1 inh: human JMJD2C demethylase inhibition; GST-JMJD2C(1-420) H3K9me3 demethylation, DELFIA europium; inhibition, % at 2.35 µM; Q9H3R0; 330,000 tested, 0.069% active;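 active = more than half of a compound's replicate wells show inhibition beyond 50%, single wells judged on their own value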;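 note: signal counts dimethyl H3K9 product captured on neutravidin plate; 0% = median of DMSO wells and 100% = 0.3 times that DMSO median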
Target sequence (Q9H3R0 1-420 limits assumed): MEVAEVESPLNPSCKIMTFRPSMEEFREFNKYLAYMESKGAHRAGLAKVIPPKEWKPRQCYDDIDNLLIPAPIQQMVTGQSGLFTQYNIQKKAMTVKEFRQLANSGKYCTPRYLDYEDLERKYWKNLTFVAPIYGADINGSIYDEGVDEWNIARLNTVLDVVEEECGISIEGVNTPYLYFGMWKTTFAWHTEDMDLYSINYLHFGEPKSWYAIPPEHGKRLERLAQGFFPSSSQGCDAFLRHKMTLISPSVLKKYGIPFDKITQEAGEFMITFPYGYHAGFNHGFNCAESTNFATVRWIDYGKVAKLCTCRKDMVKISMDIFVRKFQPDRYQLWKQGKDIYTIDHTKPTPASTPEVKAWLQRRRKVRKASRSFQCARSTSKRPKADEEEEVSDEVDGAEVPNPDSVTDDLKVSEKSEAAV
SMARCA2 activ: activators of SMARCA2 function; MG213 cells, MMTV-luciferase reporter, dexamethasone, overnight; activation, % at 9.1 µM; 370,000 tested, 1% active; in the data active = activation above about 7.8%;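 note: 0% = vehicle wells and 100% = reference activator wells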
An asterisk follows results filed as active; . = no result shown; ! = not active in a repeat. A selection: hits, their analogues and other compounds. The true share with any hit is near 3.2%.

SMILES	DAX1 inh-1	NR2E3 ag-1	DAX1 inh-2	NR2E3 ag-2	GASC-1 inh	SMARCA2 activ
CN1CCCC1CCSc1ncccc1-c1nc2ccccc2[nH]1 (stereo not drawn)	.	.	1	.	.	-2
CCOc1ccc(OCc2cccc(C(=O)N3CCCC3)c2)cc1	-3	-2	4.2*	-222	4	4
O=C(CSc1nnc(COc2ccccc2)n1-c1ccccc1)Nc1ccc2c(c1)OCO2	.	.	-2	.	.	-2
O=C(N/N=C/c1cccc([N+](=O)[O-])c1)C1CC1c1ccccc1 (stereo not drawn)	-2	-4	-1	-7	3	9.1*
O=C(Nc1cccc(-c2ccc(N3CCCCC3)nn2)c1)c1ccc(Br)o1	-1	-3	1	-53	17	7.9*
CCN(CC)S(=O)(=O)c1ccc(NC(=O)CNC2CCCCC2)cc1	2	-1	0	-9	-1	-4
CC(OC(=O)c1cc[n+]([O-])cc1)C(=O)NCc1ccccc1 (stereo not drawn)	4.7*	3	-1	8	3	-1
C/C(=N\NC(=O)c1ccoc1C)c1ccccc1	.	7	3.9*	-136	-11	4
Cc1ccc2oc(=O)c3cc(C(=O)NCc4ccco4)sc3c2c1	6.1*	-7	-1	-28	-9	-3
Nn1c(SCC(=O)Nc2ccccc2-c2ccccc2)nnc1-c1cc(-c2ccc(F)cc2)n[nH]1	.	.	0	.	.	-3
CC(=O)c1cccc(OCc2cc(C(=O)N3C[C@@H](C)O[C@@H](C)C3)no2)c1	2	1	4.2*	-65	-9	4
COc1ccc(/C=C2\CCc3c2nc2ccccc2c3C(=O)O)cc1OC	0	-3	4.3*	2	8	2
NNc1ccc(Cc2ccc(Cl)cc2Cl)nn1	-1	2	-1	-30	-6	-4
CC(CCN1CCC(C(O)(c2ccccc2)c2ccccc2)CC1)Oc1ccc(F)cc1 (stereo not drawn)	.	.	0	.	.	-2
COC(=O)[C@@H](Cc1ccccc1)NC(=O)NCCc1ccc(OC)c(OC)c1	4.3*	-1	-1	-13	3	0
COc1ccc(CC(NC(C)=O)C(=O)NC2CCN(c3nnnn3-c3ccccc3)CC2)cc1 (stereo not drawn)	0	-2	-1	2	1	3
Cc1ccc(Cl)cc1NC1=C/C(=N\S(=O)(=O)c2cccs2)c2ccccc2C1=O	0	9	0	79*!	6	-5
NC(=O)C1CCCN(C(=O)CCc2nnc(C3(c4ccc(Cl)cc4)CCC3)o2)C1 (stereo not drawn)	0	0	1	-13	-4	2
Cc1cccc(NC(=O)[C@@H]2CCCN2C2=NS(=O)(=O)c3ccccc32)c1C	4.4*	0	-1	5	7	-1
COc1ccc(-c2cc3nc(C)cc(-c4ccc(OC)cc4)n3n2)cc1	2	0	0	-28	-2	-2
CSc1nc2ccc(NC(=O)COc3ccccc3F)cc2s1	-1	.	3.7*	-9	2	2
CN(Cc1ccccc1F)C(=O)C1CCCN(c2ncccn2)C1 (stereo not drawn)	.	.	-1	.	.	-6
O=C(Nc1ccc(Cl)c(Cl)c1)Nc1ccccc1C(=O)O	-2	5	4.1*	-139	-2	4
Cn1c(=O)n(CC(=O)O)c(=O)c2c1nc1n2CCS1	6.4*!	1	0	9	30	1
Cc1ccc(NC(=O)c2scc3c2CCCC3)cc1	4.6*	-4	3	-161	-8	4
CCN1CCN(C(=O)c2ccc(Cl)c(S(=O)(=O)N(C)c3ccccc3)c2)CC1	6.0*	1	0	7	4	0
COCCCNC(=O)C[C@H]1C[C@@]2(C(=O)OC)C(=C[C@H](C3CCCC3)O[C@@H]2C)N(Cc2cccc3ccccc23)C1=O	.	.	-1	.	.	-2
CC(=O)/C(=N/Nc1ccccc1)N1CCOCC1	-1	-2	0	2	-12	0
